Tests used:
[1] = Inhibition of MAP
[2] = target: T1, MAP kinase-interacting serine/threonine-protein kinase 2 (Homo sapiens, UniProt Q9HBH9); experiment: Inhibition of MNK2 using 5-FAM-TATKSGSTTKNRFVV-NH2 as substrate preincubated for 1 hr prior substrate addition measured after 2 hrs by IMAP assay
Target sequence in this assay (Q9HBH9 whole entry): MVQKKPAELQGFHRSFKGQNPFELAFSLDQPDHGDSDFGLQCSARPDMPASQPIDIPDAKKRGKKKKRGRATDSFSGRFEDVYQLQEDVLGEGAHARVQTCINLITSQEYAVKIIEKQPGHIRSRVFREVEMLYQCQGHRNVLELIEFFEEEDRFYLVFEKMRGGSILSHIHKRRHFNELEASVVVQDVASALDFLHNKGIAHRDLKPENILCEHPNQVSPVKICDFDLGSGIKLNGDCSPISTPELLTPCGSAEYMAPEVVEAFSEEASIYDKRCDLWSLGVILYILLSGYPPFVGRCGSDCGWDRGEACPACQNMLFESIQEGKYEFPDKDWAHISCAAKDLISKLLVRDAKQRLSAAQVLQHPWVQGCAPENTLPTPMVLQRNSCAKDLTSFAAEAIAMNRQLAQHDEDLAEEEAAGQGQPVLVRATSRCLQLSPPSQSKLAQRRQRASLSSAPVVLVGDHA

[3] = target: Cyclin-dependent kinase 2/cyclin A (Homo sapiens) (UniProt P24941+P20248+P78396); experiment: Inhibition of CDK2/cyclin A using 5-FAM-GGGPATPKKAKKL-COOH as substrate at 10 uM after 1 hr by IMAP assay; type: protein-complex assay
Method in brief: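 IMAP fluorescence-polarization enzyme assay on CDK2/cyclin A, testing competition at the ATP site. Compounds tested at 10 μM, with purvalanol A at 1 μM as reference. Percent inhibition is the average ± SD of three independent experiments, or the mean of two for some compounds.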

[4] = target: Cyclin-dependent kinase 2/cyclin A (Homo sapiens, UniProt P24941); experiment: Inhibition of CDK2/cyclin A using 5-FAM-GGGPATPKKAKKL-COOH as substrate after 1 hr by IMAP assay; type: protein-complex assay
Method in brief: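 IMAP fluorescence-polarization assay on CDK2/cyclin A. IC50 taken from dose–response curves, given as average ± SD of three independent experiments, or the mean of two for one compound.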

[5] = Inhibition of MEK
[6] = target: T2, Protein kinase C epsilon type (Homo sapiens) (UniProt Q02156); experiment: Inhibition of PRKCE assessed as enzyme activity at 10 uM relative to control; parameters: scale not given: the % may be the effect or the level left
T2 sequence (whole entry): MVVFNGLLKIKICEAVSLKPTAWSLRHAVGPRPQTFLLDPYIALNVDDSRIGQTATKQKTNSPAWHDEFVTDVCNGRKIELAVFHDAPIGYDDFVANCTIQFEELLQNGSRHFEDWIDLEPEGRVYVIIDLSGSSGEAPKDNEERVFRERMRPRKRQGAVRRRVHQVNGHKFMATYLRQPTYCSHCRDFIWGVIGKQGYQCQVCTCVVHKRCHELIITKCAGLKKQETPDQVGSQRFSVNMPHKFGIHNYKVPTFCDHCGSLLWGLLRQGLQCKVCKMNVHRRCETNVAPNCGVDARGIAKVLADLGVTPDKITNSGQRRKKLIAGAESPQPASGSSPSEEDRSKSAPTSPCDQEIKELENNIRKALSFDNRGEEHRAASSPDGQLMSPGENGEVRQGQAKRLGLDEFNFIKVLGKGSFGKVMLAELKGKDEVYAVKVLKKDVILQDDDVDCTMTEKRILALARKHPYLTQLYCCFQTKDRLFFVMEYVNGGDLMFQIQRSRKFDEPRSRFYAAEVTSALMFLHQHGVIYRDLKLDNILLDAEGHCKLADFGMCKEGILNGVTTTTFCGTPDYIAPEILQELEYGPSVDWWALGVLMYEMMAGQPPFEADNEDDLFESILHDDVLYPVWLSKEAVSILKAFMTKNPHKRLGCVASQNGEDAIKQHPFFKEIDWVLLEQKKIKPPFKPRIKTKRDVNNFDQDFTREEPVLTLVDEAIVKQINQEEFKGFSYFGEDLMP
Method in brief: (§1)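 Single-point test at 10 μM in a 96-kinase screening panel. Reported as % of a DMSO negative control, where a lower value means stronger inhibition.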

[7] = target: T3, Serine/threonine-protein kinase PLK4 (Homo sapiens, UniProt O00444); experiment: Inhibition of PLK4
T3 sequence (O00444 whole entry): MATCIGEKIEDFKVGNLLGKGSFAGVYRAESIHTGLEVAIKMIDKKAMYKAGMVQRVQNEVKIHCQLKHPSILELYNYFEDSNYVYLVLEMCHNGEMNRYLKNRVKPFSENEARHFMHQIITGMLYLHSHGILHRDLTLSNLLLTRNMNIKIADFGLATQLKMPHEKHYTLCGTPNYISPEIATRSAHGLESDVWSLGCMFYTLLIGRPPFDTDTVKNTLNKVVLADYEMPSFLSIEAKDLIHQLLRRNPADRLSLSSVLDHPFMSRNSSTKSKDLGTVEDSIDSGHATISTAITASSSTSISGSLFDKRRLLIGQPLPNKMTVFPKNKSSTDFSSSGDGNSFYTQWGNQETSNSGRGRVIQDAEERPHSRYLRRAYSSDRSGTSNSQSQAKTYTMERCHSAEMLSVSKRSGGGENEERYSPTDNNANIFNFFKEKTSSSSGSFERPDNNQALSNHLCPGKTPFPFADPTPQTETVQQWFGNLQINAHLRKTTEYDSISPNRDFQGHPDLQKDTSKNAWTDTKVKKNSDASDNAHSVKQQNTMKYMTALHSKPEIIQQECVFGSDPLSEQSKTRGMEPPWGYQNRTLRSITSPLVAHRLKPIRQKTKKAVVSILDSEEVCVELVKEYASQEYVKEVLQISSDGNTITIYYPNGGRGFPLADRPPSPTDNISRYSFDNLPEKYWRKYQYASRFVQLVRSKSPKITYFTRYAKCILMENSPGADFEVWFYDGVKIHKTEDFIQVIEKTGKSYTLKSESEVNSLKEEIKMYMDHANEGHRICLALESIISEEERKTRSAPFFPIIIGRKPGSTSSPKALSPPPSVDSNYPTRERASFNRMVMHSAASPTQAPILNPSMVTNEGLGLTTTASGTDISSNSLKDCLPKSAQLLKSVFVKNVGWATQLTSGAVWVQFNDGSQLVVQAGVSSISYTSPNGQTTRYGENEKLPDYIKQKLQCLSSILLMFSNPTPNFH

[8] = target: T1, MAP kinase-interacting serine/threonine-protein kinase 2; experiment: Inhibition of MNK2 assessed as enzyme activity at 10 uM relative to control; parameters: scale not given: the % may be the effect or the level left; method in brief: as §1
Target sequence in this assay (Q9HBH9 whole entry, looked up): as the sequence (Q9HBH9 whole entry) above

[9] = target: T4, Tyrosine-protein kinase receptor UFO (Homo sapiens, UniProt P30530); experiment: Inhibition of AXL
T4 sequence (P30530 whole entry): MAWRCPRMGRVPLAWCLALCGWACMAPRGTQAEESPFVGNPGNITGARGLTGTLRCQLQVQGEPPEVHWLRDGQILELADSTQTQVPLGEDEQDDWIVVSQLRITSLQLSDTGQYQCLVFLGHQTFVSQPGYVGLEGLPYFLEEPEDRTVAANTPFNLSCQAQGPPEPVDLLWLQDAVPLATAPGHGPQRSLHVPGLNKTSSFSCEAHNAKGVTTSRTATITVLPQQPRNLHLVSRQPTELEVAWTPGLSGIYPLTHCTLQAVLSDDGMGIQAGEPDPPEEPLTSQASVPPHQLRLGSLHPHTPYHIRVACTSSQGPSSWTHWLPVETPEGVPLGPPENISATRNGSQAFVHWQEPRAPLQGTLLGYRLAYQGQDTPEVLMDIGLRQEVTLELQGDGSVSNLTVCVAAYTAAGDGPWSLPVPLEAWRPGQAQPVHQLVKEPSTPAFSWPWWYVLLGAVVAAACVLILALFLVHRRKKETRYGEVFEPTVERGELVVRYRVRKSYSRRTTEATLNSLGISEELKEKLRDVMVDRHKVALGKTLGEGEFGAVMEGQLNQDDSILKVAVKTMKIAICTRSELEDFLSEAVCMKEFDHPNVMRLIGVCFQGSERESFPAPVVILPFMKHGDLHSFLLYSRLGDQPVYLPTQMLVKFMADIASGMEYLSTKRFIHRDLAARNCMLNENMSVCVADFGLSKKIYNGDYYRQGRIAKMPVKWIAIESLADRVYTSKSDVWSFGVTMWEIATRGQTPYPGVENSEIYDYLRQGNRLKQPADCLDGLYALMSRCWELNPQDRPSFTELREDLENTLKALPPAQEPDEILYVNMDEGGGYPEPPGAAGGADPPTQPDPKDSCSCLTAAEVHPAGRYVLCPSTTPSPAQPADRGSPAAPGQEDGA

[10] = target: T5, Receptor-type tyrosine-protein kinase FLT3 (Homo sapiens, UniProt P36888); experiment: Inhibition of FLT3
T5 sequence (P36888 whole entry): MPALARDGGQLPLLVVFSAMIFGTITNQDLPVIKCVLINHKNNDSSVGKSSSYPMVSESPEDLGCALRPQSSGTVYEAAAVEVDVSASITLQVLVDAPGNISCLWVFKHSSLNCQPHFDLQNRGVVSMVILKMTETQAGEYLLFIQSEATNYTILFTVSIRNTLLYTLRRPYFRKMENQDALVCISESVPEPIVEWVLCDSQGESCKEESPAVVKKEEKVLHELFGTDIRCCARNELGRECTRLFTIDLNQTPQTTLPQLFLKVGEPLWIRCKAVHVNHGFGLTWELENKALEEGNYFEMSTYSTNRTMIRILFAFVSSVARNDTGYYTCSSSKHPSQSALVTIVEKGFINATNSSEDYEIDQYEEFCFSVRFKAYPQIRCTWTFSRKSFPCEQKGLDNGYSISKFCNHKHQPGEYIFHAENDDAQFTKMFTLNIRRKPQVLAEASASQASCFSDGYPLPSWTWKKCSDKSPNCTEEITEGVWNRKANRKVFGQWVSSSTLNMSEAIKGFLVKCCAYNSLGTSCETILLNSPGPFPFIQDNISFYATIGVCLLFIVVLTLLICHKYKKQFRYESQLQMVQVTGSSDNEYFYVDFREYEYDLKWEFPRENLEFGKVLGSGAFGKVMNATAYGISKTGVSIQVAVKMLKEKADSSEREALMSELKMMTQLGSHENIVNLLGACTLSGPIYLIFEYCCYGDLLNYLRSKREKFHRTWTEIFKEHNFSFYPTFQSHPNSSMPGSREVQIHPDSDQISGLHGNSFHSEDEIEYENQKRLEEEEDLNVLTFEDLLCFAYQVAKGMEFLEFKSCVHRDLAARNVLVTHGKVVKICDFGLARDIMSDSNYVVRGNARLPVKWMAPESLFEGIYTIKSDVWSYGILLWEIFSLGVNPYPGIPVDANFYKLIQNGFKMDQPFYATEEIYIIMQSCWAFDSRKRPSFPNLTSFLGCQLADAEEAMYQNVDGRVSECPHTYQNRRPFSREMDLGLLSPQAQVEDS

[11] = target: T1, MAP kinase-interacting serine/threonine-protein kinase 2; experiment: Inhibition of MNK2
Target sequence in this assay (Q9HBH9 whole entry): as the sequence (Q9HBH9 whole entry) above

[12] = target: Cyclin-dependent kinase 1 (Homo sapiens, UniProt P06493); experiment: Inhibition of CDK1
[13] = target: T6, Serine/threonine-protein kinase PLK4 (Homo sapiens) (UniProt O00444); experiment: Inhibition of PLK4 assessed as enzyme activity at 10 uM relative to control; parameters: scale not given: the % may be the effect or the level left; method in brief: as §1
T6 sequence (whole entry): T3 sequence (O00444 whole entry)

[14] = target: Receptor-type tyrosine-protein kinase FLT3 (Homo sapiens) (UniProt P36888); experiment: Inhibition of FLT3 assessed as enzyme activity at 10 uM relative to control; parameters: scale not given: the % may be the effect or the level left; method in brief: as §1
[15] = target: Cyclin-dependent kinase 5 (Homo sapiens, UniProt Q00535); experiment: Inhibition of CDK5
[16] = target: MAP kinase-interacting serine/threonine-protein kinase 1 (Homo sapiens, UniProt Q9BUB5); experiment: Inhibition of MNK1
[17] = target: Tyrosine-protein kinase receptor UFO (Homo sapiens) (UniProt P30530); experiment: Inhibition of AXL assessed as enzyme activity at 10 uM relative to control; parameters: scale not given: the % may be the effect or the level left; method in brief: as §1
[18] = target: T7, Protein kinase C epsilon type (Homo sapiens, UniProt Q02156); experiment: Inhibition of PRKCE
T7 sequence (Q02156 whole entry): T2 sequence (whole entry)

Chain of Cyclin-dependent kinase 1 (P06493 whole entry): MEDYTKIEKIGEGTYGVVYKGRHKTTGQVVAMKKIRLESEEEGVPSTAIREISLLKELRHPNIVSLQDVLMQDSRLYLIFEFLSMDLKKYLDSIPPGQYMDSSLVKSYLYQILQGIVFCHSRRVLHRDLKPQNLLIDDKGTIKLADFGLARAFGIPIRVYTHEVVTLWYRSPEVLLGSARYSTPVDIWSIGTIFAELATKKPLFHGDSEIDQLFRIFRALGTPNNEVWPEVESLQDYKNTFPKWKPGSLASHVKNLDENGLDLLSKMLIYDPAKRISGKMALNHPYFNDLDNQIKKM
Chain of Cyclin-dependent kinase 5 (Q00535 whole entry): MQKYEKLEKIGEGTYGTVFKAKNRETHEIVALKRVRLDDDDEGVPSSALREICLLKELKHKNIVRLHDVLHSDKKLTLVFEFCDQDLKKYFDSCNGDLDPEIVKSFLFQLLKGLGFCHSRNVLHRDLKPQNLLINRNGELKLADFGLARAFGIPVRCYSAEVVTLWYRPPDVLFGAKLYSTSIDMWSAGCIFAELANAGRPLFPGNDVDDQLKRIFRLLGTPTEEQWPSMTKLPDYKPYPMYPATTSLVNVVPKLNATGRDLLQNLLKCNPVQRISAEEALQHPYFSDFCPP
Chain of MAP kinase-interacting serine/threonine-protein kinase 1 (Q9BUB5 whole entry): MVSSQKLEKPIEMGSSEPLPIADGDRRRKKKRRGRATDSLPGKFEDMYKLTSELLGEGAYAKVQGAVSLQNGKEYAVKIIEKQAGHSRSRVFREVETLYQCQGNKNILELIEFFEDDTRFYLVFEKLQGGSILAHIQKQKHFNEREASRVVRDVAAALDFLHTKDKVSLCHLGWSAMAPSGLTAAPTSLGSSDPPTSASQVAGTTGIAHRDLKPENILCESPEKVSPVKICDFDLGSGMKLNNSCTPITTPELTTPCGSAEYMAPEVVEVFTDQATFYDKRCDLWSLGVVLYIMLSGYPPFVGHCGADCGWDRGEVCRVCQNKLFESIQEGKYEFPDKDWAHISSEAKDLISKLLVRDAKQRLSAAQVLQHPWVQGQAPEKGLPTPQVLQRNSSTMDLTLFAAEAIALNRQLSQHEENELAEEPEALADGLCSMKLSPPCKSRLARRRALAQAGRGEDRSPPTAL

SMILES	IC50 [2] [µM]	inhibition [3] [%]	other results
COc1cc(O)c2c(c1)[C@H]1O[C@@H]1C[C@H](O)[C@H](O)C(=O)/C=C\C[C@H](C)OC2=O	–	–	INH [1]: 17 nM
O=C1OCC/C=C/[C@@H](O)[C@@H](O)CC/C=C/c2cc(O)cc(O)c21	> 10	38	–
CC(C)[C@H](CO)Nc1nc(Nc2cccc(Cl)c2)c2ncn(C(C)C)c2n1	–	94	–
C[C@H]1C/C=C/[C@@H](O)[C@@H](O)CCC(O)Cc2cc(O)cc(O)c2C(=O)O1 (mixture of isomers)	> 10	8	–
COc1cc(O)c2c(c1)/C=C/CC[C@H](O)[C@H](O)/C=C/C[C@H](C)OC2=O	> 10	49	IC50 [4]: 19 µM
C[C@H]1C/C=C/CCCC/C=C/c2cc(O)cc(O)c2C(=O)O1	1.61	17	–
COc1cc(O)c2c(c1)CCC[C@H](O)[C@H](O)C(=O)/C=C\C[C@H](C)OC2=O	–	–	INH [5]: 4 nM
C[C@H]1CCC[C@@H](O)[C@@H](O)CC/C=C/c2cc(O)cc(O)c2C(=O)O1	1.35	25	–
C[C@H]1C/C=C/[C@@H](O)[C@@H](O)CCC(=O)Cc2cc(O)cc(O)c2C(=O)O1	> 10	21	–
C[C@H]1C/C=C/[C@@H](O)[C@@H](O)CC/C=C/c2cc(O)cc(O)c2C(=O)O1 [AIGIALOMYCIN D]	0.45	55	Activity [6]: 7.2%; IC50 [4]: 21 µM; Kd [7]: 0.26 µM; Activity [8]: 0.15%; Kd [9]: 1 µM; Kd [10]: 0.3 µM; Kd [11]: 0.16 µM; IC50 [12]: 6 µM; Activity [13]: 9.6%; Activity [14]: 7.1%; IC50 [15]: 6 µM; IC50 [16]: 40 µM; Activity [17]: 4.7%; Kd [18]: 12 µM
C[C@@H]1C/C=C/[C@@H](O)[C@@H](O)CC/C=C/c2cc(O)cc(O)c2C(=O)O1	> 10	64	IC50 [4]: 19 µM
COc1cc(O)cc2c1C(=O)O[C@@H](C)C/C=C/[C@@H](O)[C@@H](O)CC/C=C/2	> 10	17	–
COc1cc2c(c(OC)c1)C(=O)O[C@@H](C)C/C=C/[C@@H](O)[C@@H](O)CC/C=C/2	> 10	13	–
C[C@H]1CCC[C@@H](O)[C@@H](O)CCC(O)Cc2cc(O)cc(O)c2C(=O)O1 (mixture of isomers)	> 10	6	–
COc1cc(O)cc2c1C(=O)O[C@@H](C)CCC[C@@H](O)[C@@H](O)CC/C=C/2	> 10	10	–
C[C@H]1CCC[C@@H](O)[C@@H](O)CCC(=O)Cc2cc(O)cc(O)c2C(=O)O1	> 10	17	–
C[C@H]1CCC[C@@H](O)[C@@H](O)CCCCc2cc(O)cc(O)c2C(=O)O1	> 10	16	–
C[C@H]1C/C=C/[C@@H](O)[C@@H](O)CCC(=NO)Cc2cc(O)cc(O)c2C(=O)O1 (mixture of isomers)	> 10	19	–
C[C@H]1C/C=C/[C@H]2OC(C)(C)O[C@H]2CC/C=C/c2cc(O)cc(O)c2C(=O)O1	0.58	19	–

Reference: ChEMBL document CHEMBL2010797, “Exploring aigialomycin d and its analogues as protein kinase inhibitors for cancer targets” (ACS Med Chem Lett, 2011)
